Assay results from ChEMBL document CHEMBL5724801, “EUbOPEN Chemogenomics Library - Multiplex” (2024).
“And” between values parts separate entries of the source, which are not always exact repeats. Equal values may be shown once.

Columns and labels:
HEK-293T = assay: Multiplex assay against HEK293T; type: toxicity, cell-based; details: human
Outline: (§1)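 Values for tubulin, mitochondrial-mass and membrane-permeability phenotypes are per cents of cells with healthy nuclei. These cells were identified by CellPathfinder machine-learning gating of live cells that had been stained at seeding with Hoechst33342, BioTracker Green Microtubule Cytoskeleton Dye, MitoTracker Red and Annexin V Alexa Fluor 680 and imaged on a CQ1 microscope at 37°C and 5% CO2 after compound addition. The gating first set Hoechst high-intensity objects apart from normal cells, then split normal cells into healthy, pyknosed or fragmented nuclei, and pyknosed cells into mitotic or apoptotic.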

Fibroblast = assay: Multiplex assay against human fibroblast; type: toxicity, cell-based; outline: as §1
[1] = 12 h, 1 µM, compound concentration 1 uM
[2] = 12 h, 10 µM, compound concentration 10 uM
[3] = 24 h, 1 µM, compound concentration 1 uM
[4] = 24 h, 10 µM, compound concentration 10 uM
[5] = 48 h, 1 µM, compound concentration 1 uM
[6] = 48 h, 10 µM, compound concentration 10 uM

## CN1CCN2c3ncccc3Cc3ccccc3C2C1 (stereo not given) [MIRTAZAPINE]
HEK-293T; [1]
  Population Apoptotic (%): 58% and 51%
  Population Fragmented Nuclei (%): 4% and 3%
  Population Healthy Nuclei (%): 88% and 79%
  Population Hoechst High Intensity Objects (%): 5% and 7%
  Population Membrane Permeable-Phenotype (%): 0%
  Population Mitochondria Different-Phenotype (%): 41% and 68%
  Population Mitotic Cells (%): 41% and 48%
  Population Normal (%): 94% and 92%
  Population Pyknosed Nuclei (%): 7% and 17%
  Population Tubulin-Different-Phenotype (%): 22% and 21%
  Total Cell Count: 402 and 329
HEK-293T; [2]
  Population Apoptotic (%): 45% and 47%
  Population Fragmented Nuclei (%): 9% and 5%
  Population Healthy Nuclei (%): 75% and 79%
  Population Hoechst High Intensity Objects (%): 6%
  Population Membrane Permeable-Phenotype (%): 0% and 1%
  Population Mitochondria Different-Phenotype (%): 49% and 64%
  Population Mitotic Cells (%): 54% and 52%
  Population Normal (%): 93%
  Population Pyknosed Nuclei (%): 15%
  Population Tubulin-Different-Phenotype (%): 43% and 36%
  Total Cell Count: 228 and 240
HEK-293T; [3]
  Population Apoptotic (%): 33% and 42%
  Population Fragmented Nuclei (%): 9% and 6%
  Population Healthy Nuclei (%): 80% and 79%
  Population Hoechst High Intensity Objects (%): 3% and 6%
  Population Membrane Permeable-Phenotype (%): 0%
  Population Mitochondria Different-Phenotype (%): 35% and 47%
  Population Mitotic Cells (%): 66% and 57%
  Population Normal (%): 97% and 93%
  Population Pyknosed Nuclei (%): 10% and 14%
  Population Tubulin-Different-Phenotype (%): 18% and 17%
  Total Cell Count: 601 and 373
HEK-293T; [4]
  Population Apoptotic (%): 44% and 32%
  Population Fragmented Nuclei (%): 9% and 5%
  Population Healthy Nuclei (%): 78% and 80%
  Population Hoechst High Intensity Objects (%): 3% and 5%
  Population Membrane Permeable-Phenotype (%): 0%
  Population Mitochondria Different-Phenotype (%): 40% and 44%
  Population Mitotic Cells (%): 55% and 67%
  Population Normal (%): 96% and 94%
  Population Pyknosed Nuclei (%): 12% and 13%
  Population Tubulin-Different-Phenotype (%): 28% and 18%
  Total Cell Count: 274 and 314
HEK-293T; [5]
  Population Apoptotic (%): 23% and 44%
  Population Fragmented Nuclei (%): 11% and 13%
  Population Healthy Nuclei (%): 82% and 80%
  Population Hoechst High Intensity Objects (%): 2% and 3%
  Population Membrane Permeable-Phenotype (%): 1% and 0%
  Population Mitochondria Different-Phenotype (%): 19% and 21%
  Population Mitotic Cells (%): 76% and 55%
  Population Normal (%): 97% and 96%
  Population Pyknosed Nuclei (%): 6%
  Population Tubulin-Different-Phenotype (%): 13% and 9%
  Total Cell Count: 885 and 562
HEK-293T; [6]
  Population Apoptotic (%): 31% and 30%
  Population Fragmented Nuclei (%): 14% and 11%
  Population Healthy Nuclei (%): 74% and 81%
  Population Hoechst High Intensity Objects (%): 2% and 3%
  Population Membrane Permeable-Phenotype (%): 0%
  Population Mitochondria Different-Phenotype (%): 36% and 30%
  Population Mitotic Cells (%): 68% and 69%
  Population Normal (%): 97% and 96%
  Population Pyknosed Nuclei (%): 10% and 7%
  Population Tubulin-Different-Phenotype (%): 20% and 12%
  Total Cell Count: 390 and 521
Fibroblast; [1]
  Population Apoptotic (%): 44% and 33%
  Population Fragmented Nuclei (%): 10% and 24%
  Population Healthy Nuclei (%): 77% and 47%
  Population Hoechst High Intensity Objects (%): 3%
  Population Membrane Permeable-Phenotype (%): 0% and 4%
  Population Mitochondria Different-Phenotype (%): 6% and 5%
  Population Mitotic Cells (%): 56% and 66%
  Population Normal (%): 96%
  Population Pyknosed Nuclei (%): 12% and 27%
  Population Tubulin-Different-Phenotype (%): 24% and 45%
  Total Cell Count: 213 and 156
Fibroblast; [2]
  Population Apoptotic (%): 44% and 28%
  Population Fragmented Nuclei (%): 19% and 27%
  Population Healthy Nuclei (%): 69% and 40%
  Population Hoechst High Intensity Objects (%): 1% and 6%
  Population Membrane Permeable-Phenotype (%): 0% and 16%
  Population Mitochondria Different-Phenotype (%): 8% and 7%
  Population Mitotic Cells (%): 55% and 71%
  Population Normal (%): 98% and 93%
  Population Tubulin-Different-Phenotype (%): 30% and 60%
  Total Cell Count: 168 and 140
Fibroblast; [3]
  Population Apoptotic (%): 47% and 48%
  Population Healthy Nuclei (%): 82% and 50%
  Population Hoechst High Intensity Objects (%): 5% and 0%
  Population Membrane Permeable-Phenotype (%): 0% and 10%
  Population Mitochondria Different-Phenotype (%): 5% and 10%
  Population Mitotic Cells (%): 52% and 51%
  Population Normal (%): 94% and 99%
  Population Pyknosed Nuclei (%): 10% and 23%
